Data from ChEMBL document CHEMBL1122443, “Synthesis and antitumor evaluation of selected 5,6-disubstituted 1(2)H-indazole-4,7-diones” (1983).
Calls of active or inactive are those of the source. No cut-off for these calls is given here.

Experiments:
Mus musculus [1] = experiment: Antitumor activity in CF1 mice bearing Ehrlich ascites carcinoma measured as percent ascrit packed cell volume at 5 mg/kg; format: functional
Method in brief: (§1)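 Male CF1 mice (22–25 g) received 2 × 10⁶ Ehrlich carcinoma cells ip on day 0. Dosing was ip daily on days 1–8, with sacrifice on day 9. Ascites fluid volume per mouse and ascrit (packed cell volume) were measured for each group. Vehicle was 0.05% Tween 80, or 5% absolute EtOH in 0.05% Tween 80, used for both compound and control. 6-Mercaptopurine was the positive control.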

Mus musculus [2] = experiment: Antitumor activity in CF1 mice bearing Ehrlich ascites carcinoma measured as percent ascrit packed cell volume at 10 mg/kg; format: functional
Method in brief: (§2)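 CF1 male mice (22–25 g) were inoculated ip with 2 × 10⁶ Ehrlich cells on day 0 and treated ip on days 1–8 in 0.05% Tween 80 or 5% EtOH/0.05% Tween 80 vehicle. On day 9 the mice were sacrificed, and the ascrit (packed cell volume) of the ascites fluid was determined.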

Mus musculus [3] = experiment: Anti tumor activity in mice bearing lymphocytic leukemia P-388 at 5 mg/kg; format: functional
Method in brief: (§3)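 Male BDF1 mice (20–23 g) were inoculated ip with 1 × 10⁶ P-388 leukemia cells on day 0. Compound was given ip once daily on days 1–14 in 0.05% Tween 80 vehicle, with a vehicle control group and 5-fluorouracil as positive control. Activity was scored as % T/C, average days survived treated/control, with >125% taken as significant.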

Mus musculus [4] = experiment: Average days survived for treated / average days survived for control at 20 (mg/kg); 4.8/9.2; format: functional
Mus musculus [5] = experiment: Antitumor activity in CF1 mice bearing Ehrlich ascites carcinoma measured as ascites volume at 5 mg/kg; format: functional; method in brief: as §1
Mus musculus [6] = experiment: Antitumor activity in CF1 mice bearing Ehrlich ascites carcinoma measured as ascites volume at 10 mg/kg; format: functional
Method in brief: (§4)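 Ehrlich ascites cells (2 × 10⁶) were implanted ip in male CF1 mice (22–25 g) on day 0. Dosing was ip on days 1–8 in 0.05% Tween 80 or 5% EtOH/0.05% Tween 80, with vehicle controls. Mice were killed on day 9, and ascites fluid volume per mouse was measured.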

Mus musculus [7] = experiment: Antitumor activity in CF1 mice bearing Ehrlich ascites carcinoma measured as percent ascrit packed cell volume at 1 mg/kg; format: functional; method in brief: as §2
Mus musculus [8] = experiment: Antitumor activity in CF1 mice bearing Ehrlich ascites carcinoma measured as survivors on day 9 at 5 mg/kg; 6/6; format: functional
Mus musculus [9] = experiment: Antitumor activity in CF1 mice bearing Ehrlich ascites carcinoma measured as percentage inhibition at 1 mg/kg; IA= inactive; format: functional, organism-based; set-up: dose 1 mg/kg
Method in brief: (§5)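 In the Ehrlich ascites model, male CF1 mice (22–25 g) received 2 × 10⁶ cells ip on day 0 and compound ip on days 1–8, with a vehicle of 0.05% Tween 80 ± 5% EtOH. Ascites volume and ascrit were taken on day 9. % inhibition = 100 − [(vol × ascrit, treated)/(vol × ascrit, control)], with >80% taken as significant.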

Mus musculus [10] = experiment: Average days survived for treated / average days survived for control at 30 (mg/kg); 3.0/9.2; format: functional
Mus musculus [11] = experiment: Average days survived for treated / average days survived for control at 1 (mg/kg); 9.6/9.2; format: functional
Mus musculus [12] = experiment: Anti tumor activity in mice bearing lymphocytic leukemia P-388 at 30 mg/kg; format: functional; method in brief: as §3
Mus musculus [13] = experiment: Antitumor activity in CF1 mice bearing Ehrlich ascites carcinoma measured as ascites volume at 1 mg/kg; format: functional; method in brief: as §4
Mus musculus [14] = experiment: Antitumor activity in CF1 mice bearing Ehrlich ascites carcinoma measured as percentage inhibition at 10 mg/kg; IA= inactive; format: functional, organism-based; set-up: dose 10 mg/kg; method in brief: as §5
Mus musculus [15] = experiment: Antitumor activity in CF1 mice bearing Ehrlich ascites carcinoma measured as survivors on day 9 at 10 mg/kg; 5/6; format: functional
Mus musculus [16] = experiment: Average days survived for treated / average days survived for control at 10 (mg/kg); 6.4/9.2; format: functional
Mus musculus [17] = experiment: Antitumor activity in CF1 mice bearing Ehrlich ascites carcinoma measured as survivors on day 9 at 1 mg/kg; 6/6; format: functional
Mus musculus [18] = experiment: Average days survived for treated / average days survived for control at 5 (mg/kg); 8.8/9.2; format: functional
Mus musculus [19] = experiment: Antitumor activity in CF1 mice bearing Ehrlich ascites carcinoma measured as percentage inhibition at 5 mg/kg; format: functional
Method in brief: (§6)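 Ehrlich ascites model in male CF1 mice (22–25 g): 2 × 10⁶ cells ip on day 0, ip dosing days 1–8, kill on day 9. Percent inhibition = 100 − [(treated volume × treated ascrit)/(control volume × control ascrit)]. Greater than 80% was taken as significant. Vehicle was 0.05% Tween 80, alone or with 5% absolute EtOH. 6-Mercaptopurine was the positive control.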

Mus musculus [20] = experiment: Anti tumor activity in mice bearing lymphocytic leukemia P-388 at 1 mg/kg; format: functional; method in brief: as §3
Mus musculus [21] = experiment: Anti tumor activity in mice bearing lymphocytic leukemia P-388 at 10 mg/kg; format: functional; method in brief: as §3
Mus musculus [22] = experiment: Anti tumor activity in mice bearing lymphocytic leukemia P-388 at 20 mg/kg; format: functional
Method in brief: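 Male BDF1 mice (20–23 g) inoculated ip with 1 × 10⁶ P-388 lymphocytic leukemia cells on day 0. Test agents were given ip once daily on days 1–14, with 0.05% Tween 80 as vehicle for treated and control groups. Read-out is %T/C, the mean days survived by treated over control. Values above 125% were counted as significant. 5-Fluorouracil was the positive control.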

Mus musculus [23] = experiment: Antitumor activity in CF1 mice bearing Ehrlich ascites carcinoma measured as percentage inhibition at 1 mg/kg; format: functional; method in brief: as §5
Mus musculus [24] = experiment: Average days survived for treated / average days survived for control at 1 (mg/kg); 9.4/9.2; format: functional
Mus musculus [25] = experiment: Antitumor activity in CF1 mice bearing Ehrlich ascites carcinoma measured as survivors on day 9 at 1 mg/kg; 5/6; format: functional
Mus musculus [26] = experiment: Antitumor activity in CF1 mice bearing Ehrlich ascites carcinoma measured as survivors on day 9 at 5 mg/kg; 5/5; format: functional
Mus musculus [27] = experiment: Average days survived for treated / average days survived for control at 1 (mg/kg); 10/9.2; format: functional
Mus musculus [28] = experiment: Antitumor activity in CF1 mice bearing Ehrlich ascites carcinoma measured as survivors on day 9 at 10 mg/kg; 6/6; format: functional
Mus musculus [29] = experiment: Antitumor activity in CF1 mice bearing Ehrlich ascites carcinoma measured as survivors on day 9 at 8 mg/kg; 6/6; format: functional
Method in brief: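 Male CF1 mice (22–25 g) were given 2 × 10⁶ Ehrlich carcinoma cells ip on day 0. Compounds were dosed ip on days 1–8 in 0.05% Tween 80 or in 5% absolute EtOH in 0.05% Tween 80, with vehicle-treated controls. Mice were killed on day 9, and ascites volume and ascrit (packed cell volume) were measured per mouse.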

Mus musculus [30] = experiment: Antitumor activity in CF1 mice bearing Ehrlich ascites carcinoma measured as percent ascrit packed cell volume at 8 mg/kg; format: functional; method in brief: as §1
Mus musculus [31] = experiment: (§7) Antitumor activity in CF1 mice bearing Ehrlich ascites carcinoma measured as percentage inhibition at 8 mg/kg; format: functional; method in brief: as §5
Mus musculus [32] = experiment: Antitumor activity in CF1 mice bearing Ehrlich ascites carcinoma measured as ascites volume at 8 mg/kg; format: functional; method in brief: as §1
Mus musculus [33] = experiment: Antitumor activity in CF1 mice bearing Ehrlich ascites carcinoma measured as percent ascrit packed cell volume at 3 mg/kg; format: functional; method in brief: as §2
Mus musculus [34] = experiment: as §7; format: functional; method in brief: as §6; remark: listed apart in the source
Mus musculus [35] = experiment: Antitumor activity in CF1 mice bearing Ehrlich ascites carcinoma measured as survivors on day 9 at 3 mg/kg; 6/6; format: functional
Mus musculus [36] = experiment: Antitumor activity in CF1 mice bearing Ehrlich ascites carcinoma measured as percentage inhibition at 3 mg/kg; IA=inactive; format: functional, organism-based; set-up: dose 3 mg/kg; method in brief: as §5
Mus musculus [37] = experiment: Antitumor activity in CF1 mice bearing Ehrlich ascites carcinoma measured as survivors on day 9 at 8 mg/kg; 5/6; format: functional
Mus musculus [38] = experiment: Antitumor activity in CF1 mice bearing Ehrlich ascites carcinoma measured as ascites volume at 3 mg/kg; format: functional; method in brief: as §1
Mus musculus [39] = experiment: Anti tumor activity in mice bearing lymphocytic leukemia P-388 at 25 mg/kg; format: functional; method in brief: as §3
Mus musculus [40] = experiment: Average days survived for treated / average days survived for control at 25 (mg/kg); 17.6/9.5; format: functional

Structure (SMILES)	packed cell volume (Mus musculus [1]) [%]	packed cell volume (Mus musculus [2]) [%]	ascites volume (Mus musculus [5]) [ml mouse-1]	ascites volume (Mus musculus [6]) [ml mouse-1]	packed cell volume (Mus musculus [7]) [%]	Survivors (Mus musculus [8])	inhibition (Mus musculus [9])	ascites volume (Mus musculus [13]) [ml mouse-1]	inhibition (Mus musculus [14])	Survivors (Mus musculus [15])	Survivors (Mus musculus [17])	inhibition in vivo at 5 mg/kg (Mus musculus [19]) [%]	T/C (Mus musculus [20]) [%]	Survivors (Mus musculus [26])	Average survival (days) (Mus musculus [27])	packed cell volume (Mus musculus [30]) [%]	ascites volume (Mus musculus [32]) [ml mouse-1]	also measured
Cn1ncc2c1C(=O)C(Cl)=C(N1CC1)C2=O	41.4	37.3	2.5	3.4	35.2	6	inactive	2	inactive	5	6	5.8	107	–	–	–	–	T/C (Mus musculus [3]): 96%; Average survival (days) (Mus musculus [4]): 4.8; Average survival (days) (Mus musculus [10]): 3; Average survival (days) (Mus musculus [11]): 9.6; T/C (Mus musculus [12]): 33%; Average survival (days) (Mus musculus [16]): 6.4; Average survival (days) (Mus musculus [18]): 8.8; T/C (Mus musculus [21]): 70%; T/C (Mus musculus [22]): 52%
CCCSC1=C(N2CC2)C(=O)c2cnn(C)c2C1=O	37.8	39.4	0.88	1.5	37.2	–	–	0.26	inactive	5	–	78.5	102	5	–	–	–	inhibition in vivo at 1 mg/kg (Mus musculus [23]): 74.1%; Average survival (days) (Mus musculus [24]): 9.4; Survivors (Mus musculus [25]): 5
COC1=C(N2CC2)C(=O)c2cnn(C)c2C1=O	34.6	30.7	0.7	2.2	39.8	6	inactive	4.2	inactive	–	6	39.4	109	–	10	36.2	0.32	Survivors (Mus musculus [28]): 6; Survivors (Mus musculus [29]): 6; inhibition in vivo at 8 mg/kg (Mus musculus [31]): 64.1%
CC(=O)NC1=C(N2CC2)C(=O)c2c(cnn2C)C1=O	37.4	–	0.9	–	–	–	–	–	–	–	–	78.3	109	5	10	38.6	1.2	packed cell volume (Mus musculus [33]): 41.4%; inhibition in vivo at 8 mg/kg (Mus musculus [34]): 25.8%; Survivors (Mus musculus [35]): 6; inhibition (Mus musculus [36]): inactive; Survivors (Mus musculus [37]): 5; ascites volume (Mus musculus [38]): 3.2 ml mouse-1
O=c1[nH]cc(F)c(=O)[nH]1 [FLUOROURACIL]	–	–	–	–	–	–	–	–	–	–	–	–	–	–	–	–	–	T/C (Mus musculus [39]): 186%; Average survival (days) (Mus musculus [40]): 17.6
